Rows were chosen to be rich in hits. Some 2.9% of all compounds tested hit in one or more screens of this group.
MEKK3 PB1 HTS: modulators of MEKK3-MEK5 PB1 binding, primary screen, biochemical, wildtype MEKK3, multiplex bead flow cytometry, Alexa488-MEK5. bead-based flow cytometry, Alexa488-MEK5 binding to MEKK3; actives lie on both sides; 0 = blocked by unlabeled MEK5, 100 = vehicle. binding response (% of control), % at 10 µM. hit rate 1.4% among 290,000. Mitogen-activated protein kinase kinase kinase 3 (Homo sapiens), Q99759. AID 1529, 2009;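 active means binding response more than 3 SD above or below the average of its plate-row segment, actives on both sides; inconclusive means wells at one plate position flagged as instrument error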;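 further: Alexa488 bead fluorescence after subtracting the streptavidin-only scavenger bead signal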
Apaf-1 inh: inhibitors of human Apaf-1 apoptosome, primary screen, biochemical, DEVD-Rh110 fluorescence, uHTS; inhibition, % at 20 µM; Apoptotic protease-activating factor 1 (Homo sapiens), O14727; reconstituted apoptosome caspase-3 activity; AID 489030, 2010; hit rate 0.71% among 330,000; active means inhibition of at least 40% at 20 µM;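 further: plate controls were DMSO wells for no effect and DEVD-CHO caspase inhibitor wells for full effect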
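Assay system – apoptosome proteins · Medium – Hepes buffer, pH 7.5 · Also added – cytochrome c with DEVD-Rh110 · Timing – 30 min compound preincubation, 50 min activation, room temperature · Detection – Rh110 fluorescence, excitation 480 nm, emission 540 nm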
MEKK2 WT-MEK5: modulators of MEK5 binding to wildtype MEKK2, primary screen, biochemical, multiplex bead flow cytometry, Alexa488-MEK5. Alexa488-MEK5 binding to MEKK2 WT; actives lie on both sides. binding response (% of control), % at 10 µM. hit rate 1.1% among 290,000. AID 1531, 2009; in the data active means binding response below about 67% or above about 130%; inconclusive means no clear call, values can overlap the other calls; inactive means in between
MEKK2mut PB1 HTS: MEK5 binding signal on mutant MEKK2 PB1, primary screen, biochemical, multiplex bead flow cytometry, Alexa488-MEK5 | AID 1530, 2009 | Alexa488-MEK5 binding to MEKK2 mutant | hit rate 0.35% among 290,000 | percent response, % at 10 µM; in the data active means percent response above about 24%, passing the limit was not always enough
UBC13 inh: UBC13 polyubiquitin chain formation inhibitors, primary screen, biochemical, TR-FRET, uHTS; Ubiquitin-conjugating enzyme E2 N (Homo sapiens), P61088; inhibition, % at 20 µM; hit rate 0.47% among 330,000; in the data active means inhibition above about 45%, passing the limit was not always enough; inconclusive means no clear call, values can overlap the other calls
Target sequence (P61088 whole entry, looked up): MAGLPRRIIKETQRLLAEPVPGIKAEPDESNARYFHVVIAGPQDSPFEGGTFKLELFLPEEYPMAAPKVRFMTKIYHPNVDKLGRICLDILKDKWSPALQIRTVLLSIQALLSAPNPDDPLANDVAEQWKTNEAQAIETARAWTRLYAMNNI
Casp3 UBC13 ctr: CASP3 inhibitor validation, counterassay for project on UBE2N polyubiquitination blockers, biochemical, one dose | hit rate 4% among 1,400 | shares compounds with UBC13 inh | inhibition, % at 20 µM | Recombinant caspase-3, Caspase-Glo 3/7 luminescence, 60 min;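 active means mean inhibition across replicates above about 26%, limit read from the data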;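 further: plate controls were DMSO with caspase-3 for no effect and DMSO wells lacking enzyme for full effect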
Target sequence (P42574 whole entry, looked up): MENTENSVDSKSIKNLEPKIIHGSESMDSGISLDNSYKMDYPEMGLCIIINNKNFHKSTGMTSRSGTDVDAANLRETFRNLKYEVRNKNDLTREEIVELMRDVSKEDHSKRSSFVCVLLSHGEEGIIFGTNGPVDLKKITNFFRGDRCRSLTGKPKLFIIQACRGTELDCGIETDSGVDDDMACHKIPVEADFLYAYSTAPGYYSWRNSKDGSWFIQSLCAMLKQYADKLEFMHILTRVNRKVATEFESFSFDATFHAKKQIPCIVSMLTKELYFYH
UBC13 confirm: UBC13 polyubiquitination inhibitors, single-point retest, confirmation, biochemical, TR-FRET, single concentration; shares compounds with UBC13 inh; inhibition, % at 10 µM; hit rate 68% among 1,400; in the data active means inhibition above about 45%; inconclusive means no clear call, values can overlap the other calls
* = called active by the depositor; ? = inconclusive; nt = no result given.

SMILES	MEKK3 PB1 HTS	Apaf-1 inh	MEKK2 WT-MEK5	MEKK2mut PB1 HTS	UBC13 inh	Casp3 UBC13 ctr	UBC13 confirm
O=C(O)c1cccc(NC(=S)NC(NC(=O)c2ccccc2[N+](=O)[O-])C(Cl)(Cl)Cl)c1 (centres undefined)	103.0	-4.0	101.0	2.0	2.0	nt	nt
COC(=O)c1cc(Cl)c(NC(=O)c2cc3ccccc3o2)cc1OC	101.0	2.3	99.0	0.0	15.1	nt	nt
CCC(C)[C@H]1CN=C(N)N1CCc1cccc2ccccc12 (some centres undefined)	101.0	39.3	126.0	13.0	45.1*	1.9	50.8*
COc1ccccc1NC(=O)COc1ccc(C(=O)NCc2ccccc2)cc1OC	nt	11.8	nt	nt	69.7*	-3.4	74.6*
O=C(Nc1ccc2c(c1)nc1n2CCN(C2CCCCC2)C1)c1ccco1	77.0	nt	86.0	-10.0	nt	nt	nt
O=C(Nc1cccc2nsnc12)c1ccc(-c2cccc(Cl)c2)o1	100.0	39.8	91.0	-3.0	48.9*	31.5*	7.9
O=C(CCc1nnc(CCCc2ccccc2)o1)NCC(F)(F)F	104.0	-5.2	98.0	-5.0	-6.7	nt	nt
CS(=O)(=O)c1ncc(Cl)c(C(=O)Nc2ccc(N3CCOCC3)cc2)n1	nt	-8.0	nt	nt	45.3*	11.4	32.6
COC(=O)CCC(=O)OC1(C)C(=O)C2=CN(Cc3ccco3)C(c3ccc(OC)cc3)=CC2=C(Br)C1=O (centres undefined)	85.0	7.6	86.0	-4.0	-65.4	nt	nt
COc1ccc(N=C2S/C(=C\c3cc(C)n(C)c3C)C(=O)N2C)cc1	98.0	13.1	94.0	-3.0	-1.5	nt	nt
O[C@@H](c1cc(C(F)(F)F)nc2c(C(F)(F)F)cccc12)[C@H]1CCCCN1	nt	51.9*	nt	nt	64.1*	-2.4	44.7
O=C(CSc1ccc(F)cc1)Nc1ccc2c(c1)C(=O)NC2=O	101.0	4.3	99.0	-4.0	-6.7	nt	nt
O=C(CSc1nc2ccsc2c(=O)n1Cc1ccccc1)NCC1CCCO1 (centres undefined)	100.0	2.8	102.0	0.0	55.3*	-1.5	58.2*
S=C(Nc1ccccc1)N1CCC(Cc2ccccc2)CC1	102.0	-3.7	101.0	4.0	9.0	nt	nt
Cc1ccc(NC(=O)C(C)N2C(=O)c3ccccc3C2=O)cc1S(=O)(=O)N1CCOCC1 (centres undefined)	100.0	nt	97.0	-2.0	nt	nt	nt
Oc1[nH]c2ccc(Br)cc2c1N=NC(=S)NCC1CCCO1 (centres undefined)	94.0	1.5	93.0	-1.0	79.3*	3.0	96.7*
CC(C)NC(=S)N=Nc1c(O)[nH]c2ccc(C(C)C)cc12	103.0	19.4	107.0	8.0	64.6*	0.1	74.1*
CC(=O)Nc1sc(N/N=C/c2ccc(C)cc2)nc1-c1ccc(C)cc1	98.0	14.0	101.0	2.0	-15.5	nt	nt
CCCCN1C(=N)N([C@@H](CCC)CN2CCC[C@H]2CN2C(N)=NC[C@H]2CC(C)C)C[C@H]1Cc1ccccc1	nt	17.2	nt	nt	51.2*	2.2	37.8
Cc1ccc(C)c(N2CCN(C(=S)Nc3ccc4nc(N5CCN(C)CC5)cc(C)c4c3)CC2)c1	102.0	6.7	128.0	15.0	49.0*	0.4	73.1*
O=C(Nc1ccncc1)C1CCN(S(=O)(=O)c2cccc(C(F)(F)F)c2)CC1	nt	38.8	nt	nt	54.2*	0.7	32.1
Cc1sc2nc(C(C)Nc3ccccc3N3CCOCC3)[nH]c(=O)c2c1C (centres undefined)	99.0	2.2	99.0	4.0	73.5*	-0.7	86.8*
Cn1c(Cc2ccccc2)nnc1SCC(=O)Nc1ccccc1	96.0	-9.9	91.0	0.0	-7.4	nt	nt
C=CCNC(=O)NC(=O)COC(=O)CNS(=O)(=O)c1ccc(F)c(F)c1F	98.0	-2.7	95.0	-3.0	11.1	nt	nt
COC(=O)C1=C(NC(=O)c2cccs2)CCS1	103.0	nt	100.0	4.0	nt	nt	nt
SMILES	MEKK3 PB1 HTS	Apaf-1 inh	MEKK2 WT-MEK5	MEKK2mut PB1 HTS	UBC13 inh	Casp3 UBC13 ctr	UBC13 confirm
CC(O)CCc1nc2ccc(C(=O)O)cc2[nH]1 (centres undefined)	nt	-8.6	nt	nt	2.5	nt	nt
Cc1ccc(C(C(=O)NCC2CCCO2)N(C(=O)c2snc(C(N)=O)c2N)c2ccccc2F)o1 (centres undefined)	100.0	8.5	100.0	7.0	47.2*	-0.1	30.2
O=C(CN1C(=O)NC2(CCc3ccccc32)C1=O)NCC(=O)Nc1ccc(F)cc1 (centres undefined)	nt	-9.2	nt	nt	2.6	nt	nt
CCCCN1C(=N)N([C@@H](CN2CCC[C@H]2CN2C(N)=NC[C@@H]2Cc2ccccc2)C(C)C)C[C@H]1Cc1ccccc1	nt	38.4	nt	nt	46.8*	0.5	38.9
Cc1cc(C(=O)NNC(=S)NC(=O)/C=C/c2ccccc2Cl)n[nH]1	110.0	-1.4	108.0	12.0	91.6*	-5.9	88.8*
Cc1cc(C)c(S(C)(=O)=O)c(Oc2ccc(C(C)(C)C)cc2)n1	nt	15.2	nt	nt	-2.1	nt	nt
CCn1c(=O)c(C(=O)NCCN2CCCCC2)c(O)c2ccccc21	95.0	0.0	114.0	1.0	48.0*	0.7	55.3*
CCN1CCN(C(=O)c2cc3c(s2)-c2c(C)cccc2OC3)CC1	106.0	1.1	124.0	7.0	79.5*	53.5*	75.7*
CCn1c(SCC(=O)Nc2oc(C)c3c(C)n[nH]c(=O)c23)nc2sc(C)c(C)c2c1=O	nt	30.9	nt	nt	63.8*	-2.5	18.3
CCOc1ccc(N2C(=O)C3C(c4ccccc4)=NN(c4ccccc4)C3C2=O)cc1 (centres undefined)	108.0	3.7	103.0	2.0	55.7*	-3.6	38.8
O=C(CSc1nc2ccccc2n1Cc1ccc(Cl)cc1)N/N=C/c1ccccc1C(=O)O	100.0	9.4	96.0	0.0	-2.0	nt	nt
O=S(=O)(CS(=O)(=O)c1ccc(Cl)cc1)c1ccc(Cl)cc1	95.0	-2.7	89.0	-2.0	0.5	nt	nt
C/C=C(/C)C(=O)O[C@@H]1[C@H](OC(C)=O)c2c(ccc3ccc(=O)oc23)OC1(C)C	108.0	4.5	97.0	5.0	8.3	nt	nt
COc1ccccc1NC(=O)c1c(N=Cc2c(O)ccc3ccccc23)cnn1C	105.0	0.5	100.0	-5.0	57.6*	0.1	66.1*
N#Cc1ccsc1NC(=O)C1CCN(C(=O)c2ccc(Cl)cc2)CC1	nt	6.3	nt	nt	47.5*	-2.2	78.7*
Cc1c(C(=O)N2CCc3ccccc3C2)oc2ccccc12	103.0	17.2	107.0	4.0	6.4	nt	nt
COc1ccc(CN2C(=O)c3cccc4cccc2c34)cc1F	98.0	11.7	90.0	-9.0	64.4*	0.5	62.4*
CCOC(=O)CSc1nc2ccccc2c(=O)n1NC(=O)c1ccccc1	99.0	-0.1	98.0	-3.0	48.5*	6.3	38.6
CC1CCN(CCCNC(=O)c2cc3sccc3n2C)CC1	96.0	-7.5	122.0	6.0	9.5	nt	nt
CCOC(=O)c1cc(-c2ccc(OC)cc2)nc2c1c(C)nn2CCC#N	100.0	18.5	100.0	-11.0	52.7*	0.4	?

Bioassay records as filed in PubChem.
